Calls of active or inactive are those of the source. The calls are words filed in the database; no cut-off is given here.
Tests used:
U-87MG ATCC [1] = assay: Induction of ferroptosis-mediated antitumor activity against human U-87 MG cells xenografted in BALB/C nu/nu mouse assessed as reduction in GPX4 protein expression in tumor at 25 mg/kg, ip administered every 2 days for 40 days by immunofluoresence staining based assay; type: functional, organism-based; settings: time 40.0 day
Summary of the method: (§1)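 Xenografts of U-87 MG or SKOV-3 (1 × 10^8 cells/mL, sc) in female BALB/c nu/nu mice, 4 per group. Treated ip at 25 mg/kg in 100 μL every 2 days versus saline, tumors collected at day 40. Paraffin sections (6 μm) were blocked at 37 °C for 30 min, then incubated with rabbit anti-GPX4 or anti-FTH1 and then Alexa Fluor 488 anti-rabbit, each for 45 min at 37 °C.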

Mus musculus [2] = assay: Upregulation of Hspb5 mRNA expression in tumor of BALB/C nu/nu mouse xenografted with human U-87 MG cells at 25 mg/kg, ip administered every 2 days for 40 days by qPCR analysis; type: functional, organism-based; settings: time 40.0 day
Summary of the method: (§2)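 Female BALB/c nu/nu mice, 10 weeks old, 4 per group. Inoculated s.c. with 1 × 10^8 cells/mL of log-phase U-87 MG or SKOV-3 cells. Dosed i.p. with 100 μL at 25 mg/kg every 2 days; controls got 100 μL saline. Tumors harvested on day 40. RNA extracted from about 20 mg of tissue. qPCR panel of 69 genes, 40 cycles (94 °C 20 s, 60 °C 34 s). Analysed by 2–ΔΔCt; fold ≥1.5 taken as increased.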

Mus musculus [3] = assay: Upregulation of Cisd1 mRNA expression in tumor of BALB/C nu/nu mouse xenografted with human SK-OV-3 cells at 25 mg/kg, ip administered every 2 days for 40 days by qPCR analysis; type: functional, organism-based; settings: time 40.0 day
Summary of the method: (§3)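 Female BALB/c nu/nu mice bearing sc U-87 MG or SKOV-3 xenografts were dosed ip at 25 mg/kg (100 μL) every 2 days, or given saline, and tumors were taken at day 40. RNA was extracted from about 20 mg of tissue. qPCR ran 40 cycles (95 °C 15 min; 94 °C 20 s; 60 °C 34 s) on a 69-gene panel. Fold change was by 2^–ΔΔCt, with ≥1.5 counted as increased.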

SK-OV-3 [4] = assay: Induction of ferroptosis-mediated antitumor activity against human SK-OV-3 cells xenografted in BALB/C nu/nu mouse assessed as increase in Fe2+ level in tumor at 25 mg/kg, ip administered every 2 days for 40 days; type: functional, organism-based; settings: time 40.0 day
Summary of the method: (§4)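 U-87 MG or SKOV-3 sc xenografts (1 × 10^8 cells/mL) in female BALB/c nu/nu mice, 4 per group. Given 25 mg/kg ip in 100 μL every 2 days, or saline. Tumors harvested on day 40 and assayed for LPO, MDA, lactic acid, total glutathione (GSH + GSSG), ATP and Fe2+.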

Mus musculus [5] = assay: Upregulation of Ptgs2 mRNA expression in tumor of BALB/C nu/nu mouse xenografted with human U-87 MG cells at 25 mg/kg, ip administered every 2 days for 40 days by qPCR analysis; type: functional, organism-based; settings: time 40.0 day; summary of the method: as §2
Mus musculus [6] = assay: Upregulation of Lpcat3 mRNA expression in tumor of BALB/C nu/nu mouse xenografted with human U-87 MG cells at 25 mg/kg, ip administered every 2 days for 40 days by qPCR analysis; type: functional, organism-based; settings: time 40.0 day; summary of the method: as §2
Mus musculus [7] = assay: Upregulation of TFRC mRNA expression in tumor of BALB/C nu/nu mouse xenografted with human U-87 MG cells at 25 mg/kg, ip administered every 2 days for 40 days by qPCR analysis; type: functional, organism-based; settings: time 40.0 day; summary of the method: as §2
U-87MG ATCC [8] = assay: Induction of ferroptosis-mediated antitumor activity against human U-87 MG cells xenografted in BALB/C nu/nu mouse assessed as increase in malondialdehyde level in tumor at 25 mg/kg, ip administered every 2 days for 40 days by biochemical analysis; type: functional, organism-based; settings: time 40.0 day; summary of the method: as §4
SK-OV-3 [9] = assay: Induction of ferroptosis-mediated antitumor activity against human SK-OV-3 cells xenografted in BALB/C nu/nu mouse assessed as increase in lactic acid level in tumor at 25 mg/kg, ip administered every 2 days for 40 days by biochemical analysis; type: functional, organism-based; settings: time 40.0 day; summary of the method: as §4
Mus musculus [10] = assay: Upregulation of Hspb5 mRNA expression in tumor of BALB/C nu/nu mouse xenografted with human SK-OV-3 cells at 25 mg/kg, ip administered every 2 days for 40 days by qPCR analysis; type: functional, organism-based; settings: time 40.0 day; summary of the method: as §2
SK-OV-3 [11] = assay: Induction of ferroptosis-mediated antitumor activity against human SK-OV-3 cells xenografted in BALB/C nu/nu mouse assessed as increase in malondialdehyde level in tumor at 25 mg/kg, ip administered every 2 days for 40 days by biochemical analysis; type: functional, organism-based; settings: time 40.0 day; summary of the method: as §4
Mus musculus [12] = assay: Upregulation of Gclm mRNA expression in tumor of BALB/C nu/nu mouse xenografted with human SK-OV-3 cells at 25 mg/kg, ip administered every 2 days for 40 days by qPCR analysis; type: functional, organism-based; settings: time 40.0 day; summary of the method: as §3
Mus musculus [13] = assay: Upregulation of PPIF mRNA expression in tumor of BALB/C nu/nu mouse xenografted with human U-87 MG cells at 25 mg/kg, ip administered every 2 days for 40 days by qPCR analysis; type: functional, organism-based; settings: time 40.0 day; summary of the method: as §2
Mus musculus [14] = assay: Upregulation of Cars mRNA expression in tumor of BALB/C nu/nu mouse xenografted with human U-87 MG cells at 25 mg/kg, ip administered every 2 days for 40 days by qPCR analysis; type: functional, organism-based; settings: time 40.0 day; summary of the method: as §3
[15] = Selectivity index, ratio of IC50 for cytotoxicity against human U-87 MG cells to IC50 for cytotoxicity against human OVCAR-3 cells; type: toxicity, cell-based; settings: U-87 MG cells versus OVCAR-3 cells, read-out: Ratio IC50
SK-OV-3 [16] = assay: Induction of ferroptosis-mediated antitumor activity against human SK-OV-3 cells xenografted in BALB/C nu/nu mouse assessed as reduction in FTH1 protein expression in tumor at 25 mg/kg, ip administered every 2 days for 40 days by immunofluoresence staining based assay; type: functional, organism-based; settings: time 40.0 day; summary of the method: as §1
T-cell line = assay: Cytotoxicity against human primary T-lymphocytes assessed as reduction in cell viability at 1 to 2.5 uM incubated for 48 to 72 hrs by Annexin V- APC/PI staining based flow cytometry analysis; type: toxicity; settings: dose lower 1 µM, time lower 48 hrs, dose upper 2.5 µM, time upper 72 hrs
Summary of the method: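 T lymphocytes negatively selected from healthy-donor PBMCs isolated by density gradient. Cultured at 1.5 × 10^6/mL with 0.1, 1.0 or 2.5 μM compound, DMSO vehicle or untreated, for 48 or 72 h. Stained with annexin V-APC and propidium iodide; early and late apoptotic fractions counted by flow cytometry.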

Mus musculus [17] = assay: Upregulation of Hspb1 mRNA expression in tumor of BALB/C nu/nu mouse xenografted with human SK-OV-3 cells at 25 mg/kg, ip administered every 2 days for 40 days by qPCR analysis; type: functional, organism-based; settings: time 40.0 day; summary of the method: as §2
Mus musculus [18] = assay: Upregulation of Nrf2 mRNA expression in tumor of BALB/C nu/nu mouse xenografted with human SK-OV-3 cells at 25 mg/kg, ip administered every 2 days for 40 days by qPCR analysis; type: functional, organism-based; settings: time 40.0 day; summary of the method: as §2

Structure (SMILES): COc1cc(C(=O)c2cn(-c3ncccn3)cc2-c2ccco2)cc(OC)c1OC
- Activity (U-87MG ATCC [1]): Active
- Activity (Mus musculus [2]): Active
- Activity (Mus musculus [3]): Active
- Activity (SK-OV-3 [4]): Active
- Activity (Mus musculus [5]): Active
- Activity (Mus musculus [6]): Active
- Activity (Mus musculus [7]): Active
- Activity (U-87MG ATCC [8]): Active
- Activity (SK-OV-3 [9]): Active
- Activity (Mus musculus [10]): Active
- Activity (SK-OV-3 [11]): Active
- Activity (Mus musculus [12]): Active
- Activity (Mus musculus [13]): Active
- Activity (Mus musculus [14]): Active
- selectivity ratio [15]: 3.5
- Activity (SK-OV-3 [16]): Active
- Activity (T-cell line): Toxic
- Activity (Mus musculus [17]): Active
- Activity (Mus musculus [18]): Active

Source: ChEMBL document CHEMBL5236592, “Induction of Ferroptosis in Glioblastoma and Ovarian Cancers by a New Pyrrole Tubulin Assembly Inhibitor” (J Med Chem, 2022)
